What was measured:
[1] = target: Adrenergic receptor alpha-1 (Rattus norvegicus) (UniProt P15823+P23944+P43140); experiment: (§1) […] against binding of [3H]prazosin to cloned mammalian Alpha-1 adrenergic receptor expressed in cultured cells or from rat whole brain […]; format: cell-based
[2] = target: T1, D(2) dopamine receptor (Rattus norvegicus, UniProt P61169); experiment: Binding affinity of [3H]U-86170 towards Dopamine receptor D2 in cloned mammalian receptor expressed in cultured cells or from rat whole brain; format: cell-based
[3] = target: T2, D(4) dopamine receptor (Rattus norvegicus, UniProt P30729); experiment: Binding affinity of [3H]spiperone towards Dopamine receptor D4 expressed in cultured cells or from rat whole brain.; format: cell-based
T2 sequence (P30729 whole entry): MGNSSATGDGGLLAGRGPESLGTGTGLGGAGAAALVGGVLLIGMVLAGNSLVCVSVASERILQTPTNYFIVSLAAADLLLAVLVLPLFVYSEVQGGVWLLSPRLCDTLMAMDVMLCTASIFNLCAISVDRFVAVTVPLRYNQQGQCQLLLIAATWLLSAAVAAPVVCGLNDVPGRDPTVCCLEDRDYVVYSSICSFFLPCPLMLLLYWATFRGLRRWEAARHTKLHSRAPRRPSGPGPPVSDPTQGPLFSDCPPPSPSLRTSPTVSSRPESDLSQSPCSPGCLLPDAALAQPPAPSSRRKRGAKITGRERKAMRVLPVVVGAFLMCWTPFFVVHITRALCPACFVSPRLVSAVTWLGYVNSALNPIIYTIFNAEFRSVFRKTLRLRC

[4] = target: Adrenergic receptor alpha-2 (Rattus norvegicus) (UniProt P22086+P19328+P22909); experiment: […] against binding of [3H]clonidine to cloned mammalian Alpha-2 adrenergic receptor expressed in cultured cells or from rat whole brain at 1 uM
[5] = target: D(3) dopamine receptor (Rattus norvegicus, UniProt P19020); experiment: Binding affinity of [3H]spiperone towards Dopamine receptor D3 in cloned mammalian receptor expressed in cultured cells or from rat whole brain.; format: cell-based
Outline: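 Radioligand displacement on membranes from cloned mammalian receptors expressed in cultured cells. D1 used [3H]SCH23390 and D3 used [3H]spiperone.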

[6] = target: T3, 5-hydroxytryptamine receptor 1A (Rattus norvegicus, UniProt P19327); experiment: Binding affinity of [3H]-8-OH-DPAT towards 5-hydroxytryptamine 1A receptor in cloned mammalian receptor expressed in cultured cells or from rat whole brain.; format: cell-based
T3 sequence (P19327 whole entry): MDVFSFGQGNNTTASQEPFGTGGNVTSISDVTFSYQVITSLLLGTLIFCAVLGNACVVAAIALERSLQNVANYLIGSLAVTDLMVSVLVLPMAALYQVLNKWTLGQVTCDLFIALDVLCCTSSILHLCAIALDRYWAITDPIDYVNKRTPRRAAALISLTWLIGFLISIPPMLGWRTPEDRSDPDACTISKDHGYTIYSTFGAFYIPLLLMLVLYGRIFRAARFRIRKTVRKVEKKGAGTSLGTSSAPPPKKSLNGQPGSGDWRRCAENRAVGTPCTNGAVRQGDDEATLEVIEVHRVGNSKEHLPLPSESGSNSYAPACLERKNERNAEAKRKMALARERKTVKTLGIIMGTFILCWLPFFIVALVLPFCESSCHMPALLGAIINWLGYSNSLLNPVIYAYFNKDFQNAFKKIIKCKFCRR
Outline: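 Radioligand displacement with [3H]-8-OH-DPAT on membranes from cloned mammalian 5-HT1A receptor expressed in cultured cells.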

[7] = target: T4, Adrenergic receptor alpha-1 (Rattus norvegicus, UniProt P15823+P23944+P43140); experiment: as §1; format: cell-based
T4 sequence (P15823 whole entry): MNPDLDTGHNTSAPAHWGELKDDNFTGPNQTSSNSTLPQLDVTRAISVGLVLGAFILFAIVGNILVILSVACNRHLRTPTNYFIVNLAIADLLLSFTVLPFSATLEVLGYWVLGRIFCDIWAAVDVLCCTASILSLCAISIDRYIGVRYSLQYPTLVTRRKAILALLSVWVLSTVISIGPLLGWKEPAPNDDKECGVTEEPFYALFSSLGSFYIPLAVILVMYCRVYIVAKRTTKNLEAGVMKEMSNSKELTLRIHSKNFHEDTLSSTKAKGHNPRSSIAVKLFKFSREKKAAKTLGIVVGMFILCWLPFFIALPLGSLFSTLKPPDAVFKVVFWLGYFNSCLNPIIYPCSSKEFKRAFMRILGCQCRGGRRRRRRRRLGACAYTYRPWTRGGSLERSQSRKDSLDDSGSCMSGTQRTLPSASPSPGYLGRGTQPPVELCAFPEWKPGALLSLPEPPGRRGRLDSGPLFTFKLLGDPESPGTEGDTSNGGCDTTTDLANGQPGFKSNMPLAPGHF
T4 sequence (P23944 whole entry): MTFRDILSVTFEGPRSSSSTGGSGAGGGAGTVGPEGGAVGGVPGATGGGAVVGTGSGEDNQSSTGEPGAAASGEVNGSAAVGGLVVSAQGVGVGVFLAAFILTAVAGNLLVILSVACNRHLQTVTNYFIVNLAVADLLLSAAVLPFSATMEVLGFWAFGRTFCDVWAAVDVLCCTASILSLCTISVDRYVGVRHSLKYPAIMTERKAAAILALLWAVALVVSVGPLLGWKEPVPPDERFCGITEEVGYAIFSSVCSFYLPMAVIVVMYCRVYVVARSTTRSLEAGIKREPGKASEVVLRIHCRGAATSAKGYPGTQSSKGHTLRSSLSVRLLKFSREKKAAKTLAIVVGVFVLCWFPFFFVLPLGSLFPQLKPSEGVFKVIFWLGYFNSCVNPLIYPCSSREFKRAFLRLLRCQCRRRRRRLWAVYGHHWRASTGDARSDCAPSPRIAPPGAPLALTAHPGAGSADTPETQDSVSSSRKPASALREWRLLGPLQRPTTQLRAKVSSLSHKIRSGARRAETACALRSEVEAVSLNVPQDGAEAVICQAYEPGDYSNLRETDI
T4 sequence (P43140 whole entry): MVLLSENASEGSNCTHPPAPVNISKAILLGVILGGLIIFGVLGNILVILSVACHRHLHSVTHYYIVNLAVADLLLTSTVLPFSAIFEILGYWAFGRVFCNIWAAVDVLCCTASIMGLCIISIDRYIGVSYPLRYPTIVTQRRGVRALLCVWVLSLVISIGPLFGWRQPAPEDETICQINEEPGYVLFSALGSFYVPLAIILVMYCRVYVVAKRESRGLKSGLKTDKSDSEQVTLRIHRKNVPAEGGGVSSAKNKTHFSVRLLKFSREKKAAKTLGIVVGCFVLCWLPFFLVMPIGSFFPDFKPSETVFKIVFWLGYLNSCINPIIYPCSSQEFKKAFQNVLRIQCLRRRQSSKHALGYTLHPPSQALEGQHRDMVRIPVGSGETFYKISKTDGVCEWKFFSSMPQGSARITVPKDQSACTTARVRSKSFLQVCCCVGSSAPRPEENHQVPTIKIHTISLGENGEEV

[8] = target: Serotonin 2 (5-HT2) receptor (Rattus norvegicus, UniProt P30994+P08909+P14842); experiment: Binding affinity of [3H]ketanserin towards 5-hydroxytryptamine 2 receptor in cloned mammalian receptor expressed in cultured cells or from rat whole brain.; format: cell-based
[9] = target: D(1A) dopamine receptor (Rattus norvegicus, UniProt P18901); experiment: Binding affinity of [3H]SCH-23,390 towards Dopamine receptor D1 in cloned mammalian receptor expressed in cultured cells or from rat whole brain.; format: cell-based
[10] = target: T5, Adrenergic receptor alpha-2 (Rattus norvegicus, UniProt P22086+P19328+P22909); experiment: […] against binding of [3H]clonidine to cloned mammalian Alpha-2 adrenergic receptor expressed in cultured cells or from rat whole brain
T5 sequence (P22086 whole entry): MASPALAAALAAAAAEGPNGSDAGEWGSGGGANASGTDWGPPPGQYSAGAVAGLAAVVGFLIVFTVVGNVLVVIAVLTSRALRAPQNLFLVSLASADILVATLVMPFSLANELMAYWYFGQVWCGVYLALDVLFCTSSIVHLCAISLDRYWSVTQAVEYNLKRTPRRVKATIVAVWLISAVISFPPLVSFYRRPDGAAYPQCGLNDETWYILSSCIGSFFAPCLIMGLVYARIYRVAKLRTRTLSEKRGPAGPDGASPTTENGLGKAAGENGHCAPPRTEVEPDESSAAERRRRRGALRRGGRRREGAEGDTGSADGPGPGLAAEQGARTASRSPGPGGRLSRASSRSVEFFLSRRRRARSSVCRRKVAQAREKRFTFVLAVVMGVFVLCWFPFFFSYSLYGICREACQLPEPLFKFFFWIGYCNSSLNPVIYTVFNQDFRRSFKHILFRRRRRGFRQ
T5 sequence (P19328 whole entry): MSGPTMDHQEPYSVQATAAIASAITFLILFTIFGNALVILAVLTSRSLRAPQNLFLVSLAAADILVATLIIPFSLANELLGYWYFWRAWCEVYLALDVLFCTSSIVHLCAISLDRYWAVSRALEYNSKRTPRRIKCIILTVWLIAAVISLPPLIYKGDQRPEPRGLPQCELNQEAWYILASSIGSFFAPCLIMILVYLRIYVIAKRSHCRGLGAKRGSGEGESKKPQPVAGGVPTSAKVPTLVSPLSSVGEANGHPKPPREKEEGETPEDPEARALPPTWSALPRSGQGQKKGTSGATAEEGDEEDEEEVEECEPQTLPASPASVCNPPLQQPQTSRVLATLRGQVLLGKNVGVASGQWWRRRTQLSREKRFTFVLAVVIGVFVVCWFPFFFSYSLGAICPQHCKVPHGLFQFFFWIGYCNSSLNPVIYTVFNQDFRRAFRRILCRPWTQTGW
T5 sequence (P22909 whole entry): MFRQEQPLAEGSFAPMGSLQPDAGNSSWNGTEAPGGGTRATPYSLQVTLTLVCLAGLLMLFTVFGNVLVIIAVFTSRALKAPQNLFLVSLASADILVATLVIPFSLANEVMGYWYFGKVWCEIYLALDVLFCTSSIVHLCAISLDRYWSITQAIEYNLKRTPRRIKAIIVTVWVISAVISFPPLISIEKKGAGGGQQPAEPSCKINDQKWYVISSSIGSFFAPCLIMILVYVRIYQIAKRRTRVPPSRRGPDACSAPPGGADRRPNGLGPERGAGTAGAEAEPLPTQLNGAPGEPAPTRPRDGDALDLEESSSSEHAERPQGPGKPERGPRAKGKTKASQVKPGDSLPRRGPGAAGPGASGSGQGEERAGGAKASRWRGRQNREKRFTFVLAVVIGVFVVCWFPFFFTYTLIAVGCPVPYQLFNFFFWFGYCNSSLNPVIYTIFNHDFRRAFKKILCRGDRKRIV

[11] = target: Translocator protein (Mus musculus, UniProt P50637); experiment: Displacement of [3H]PK11195 binding from peripheral benzodiazepine receptor in MA-10 mouse tumor Leydig cells; format: cell-based
[12] = target: T1, D(2) dopamine receptor; experiment: Binding affinity to rat Dopamine receptor D2 expressed in CHO cells was determined using [3H]U-86170 as radioligand
[13] = target: Translocator protein (Rattus norvegicus, UniProt P16257); experiment: Displacement of [3H]PK11195 binding from peripheral benzodiazepine receptor in C6 rat glioma cell line; format: cell-based
Sequence of Translocator protein (Rattus norvegicus, UniProt P16257) (P16257 whole entry, looked up): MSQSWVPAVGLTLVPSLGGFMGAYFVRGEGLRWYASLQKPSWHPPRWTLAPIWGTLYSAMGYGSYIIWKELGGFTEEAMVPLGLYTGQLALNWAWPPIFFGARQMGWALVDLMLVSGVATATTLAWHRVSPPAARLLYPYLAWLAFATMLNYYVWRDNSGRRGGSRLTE

Sequence of D(1A) dopamine receptor (P18901 whole entry): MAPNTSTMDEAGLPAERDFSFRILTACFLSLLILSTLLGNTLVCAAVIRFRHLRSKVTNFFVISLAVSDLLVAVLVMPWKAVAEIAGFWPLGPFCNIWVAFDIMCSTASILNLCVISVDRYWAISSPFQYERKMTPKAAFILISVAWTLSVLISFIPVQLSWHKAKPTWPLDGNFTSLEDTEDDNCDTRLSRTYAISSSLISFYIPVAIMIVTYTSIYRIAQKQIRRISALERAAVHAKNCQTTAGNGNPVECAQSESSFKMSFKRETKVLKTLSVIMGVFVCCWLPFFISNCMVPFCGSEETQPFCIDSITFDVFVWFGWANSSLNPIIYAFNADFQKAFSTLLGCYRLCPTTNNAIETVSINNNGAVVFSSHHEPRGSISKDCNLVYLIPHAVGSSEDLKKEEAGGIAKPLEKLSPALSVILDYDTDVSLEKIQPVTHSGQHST
Sequence of D(3) dopamine receptor (P19020 whole entry): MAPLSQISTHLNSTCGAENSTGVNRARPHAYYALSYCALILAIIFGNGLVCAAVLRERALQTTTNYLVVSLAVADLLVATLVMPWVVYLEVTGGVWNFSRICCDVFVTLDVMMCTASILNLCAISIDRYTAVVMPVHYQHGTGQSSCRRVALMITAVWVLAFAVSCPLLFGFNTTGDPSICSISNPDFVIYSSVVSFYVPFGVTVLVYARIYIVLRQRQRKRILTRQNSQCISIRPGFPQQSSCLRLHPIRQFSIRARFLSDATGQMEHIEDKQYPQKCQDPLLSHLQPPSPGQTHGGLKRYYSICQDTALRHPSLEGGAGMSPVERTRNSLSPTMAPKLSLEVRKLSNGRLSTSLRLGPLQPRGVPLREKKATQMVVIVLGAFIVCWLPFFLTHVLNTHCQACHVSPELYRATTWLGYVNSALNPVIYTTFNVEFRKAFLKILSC
T1 sequence (P61169 whole entry): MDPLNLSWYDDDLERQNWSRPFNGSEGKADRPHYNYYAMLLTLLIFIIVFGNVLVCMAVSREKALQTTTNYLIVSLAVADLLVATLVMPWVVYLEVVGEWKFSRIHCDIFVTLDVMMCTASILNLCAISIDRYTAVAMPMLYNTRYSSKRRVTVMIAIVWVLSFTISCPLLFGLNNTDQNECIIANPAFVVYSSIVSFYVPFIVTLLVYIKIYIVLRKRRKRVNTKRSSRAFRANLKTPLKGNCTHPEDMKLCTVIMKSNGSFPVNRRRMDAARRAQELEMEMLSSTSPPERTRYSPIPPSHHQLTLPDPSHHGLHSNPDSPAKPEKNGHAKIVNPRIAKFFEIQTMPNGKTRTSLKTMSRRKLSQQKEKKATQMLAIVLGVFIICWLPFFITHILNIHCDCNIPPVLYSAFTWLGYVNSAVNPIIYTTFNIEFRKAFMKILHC
Sequence of Translocator protein (Mus musculus, UniProt P50637) (P50637 whole entry, looked up): as the sequence (P16257 whole entry, looked up) above, with S2P, Q3E, I67V, E77D, V110A, M113L, M149V, T168P counted along it

Compound: NS(=O)(=O)c1ccc(N2CCN(CC[C@H]3OCCc4ccccc43)CC2)cc1
- inhibition [1]: 41%
- Ki [2]: 5600 nM
- Ki [3]: 100 nM
- inhibition [4]: 15%
- Ki [5]: 2900 nM
- Ki [6]: 2400 nM

Compound: COc1ccc(N2CCN(CCC3OCCc4ccccc43)CC2)cc1 (stereo unspecified)
- Ki [2]: 1100 nM
- Ki [3]: 1.4 nM
- Ki [7]: 1280 nM
- Ki [8]: 76 nM
- Ki [9]: > 2400 nM
- Ki [10]: 1800 nM
- Ki [5]: 1200 nM
- Ki [6]: 1100 nM

Compound: Cc1ccc2c(c1)C(N1CCN(C)CC1)=Nc1cccnc1N2
- Ki [3]: 21 nM

Compound: COc1ccc(N2CCN(CC[C@H]3OCCc4ccccc43)CC2)cc1
- inhibition [1]: 36%
- Ki [2]: > 1800 nM
- Ki [3]: 25 nM
- Ki [8]: 30 nM
- Ki [9]: > 2400 nM
- inhibition [4]: 0%
- Ki [5]: 220 nM
- Ki [6]: > 1600 nM

Compound: Fc1ccc(N2CCN(CCC3OCCc4ccccc43)CC2)cc1 (stereo unspecified)
- Ki [2]: 160 nM
- Ki [3]: 3 nM
- Ki [7]: 38 nM
- Ki [8]: 5.8 nM
- Ki [9]: 410 nM
- Ki [10]: 140 nM
- Ki [5]: 240 nM
- Ki [6]: 120 nM

Compound: CN1C(=O)CN=C(c2ccc(Cl)cc2)c2cc(Cl)ccc21 [RO-54864]
- IC50 [11]: 10 nM

Compound: COc1cc2c(cc1OC)C(CCN1CCN(c3ccc(F)cc3)CC1)OCC2 (stereo unspecified)
- inhibition [1]: 100%
- Ki [2]: 400 nM
- Ki [3]: 24 nM
- Ki [8]: 2.1 nM
- Ki [9]: 26 nM
- inhibition [4]: 75%
- Ki [6]: 93 nM

Compound: COc1ccc(N2CCN(CC[C@@H]3OCCc4ccccc43)CC2)cc1
- inhibition [1]: 20%
- Ki [12]: 790 nM
- Ki [3]: 2.2 nM
- Ki [8]: 28 nM
- Ki [9]: > 2400 nM
- inhibition [4]: 9%
- Ki [5]: 1300 nM
- Ki [6]: 490 nM

Compound: NS(=O)(=O)c1ccc(N2CCN(CC[C@@H]3OCCc4ccccc43)CC2)cc1 [SONEPIPRAZOLE]
- Ki [2]: > 4300 nM
- Ki [3]: 7.2 nM
- Ki [7]: > 4900 nM
- Ki [8]: > 1800 nM
- Ki [10]: > 2600 nM
- Ki [5]: 5800 nM
- Ki [6]: > 3700 nM

Compound: CCCCCCN(CCCCCC)C(=O)Cc1c(-c2ccc(F)cc2)[nH]c2ccccc12
- IC50 [11]: 10 nM
- IC50 [13]: 10 nM

— ChEMBL document CHEMBL1129682, “(S)-(-)-4-[4-[2-(isochroman-1-yl)ethyl]-piperazin-1-yl] benzenesulfonamide, a selective dopamine D4 antagonist” (J Med Chem, 1996)
